Rpn11 block: inhibitors of human proteasome Rpn11. human 26S proteasome, Ub4-pepOG fluorescence polarization; 20S core pre-blocked with epoxomicin. inhibition, % at 20 µM. actives 0.59% (n = 360,000);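 active = inhibition at 20 µM, scaled to each plate's controls, above about 33%, limit read from the data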
CSN deneddyl inh: CSN deneddylation inhibition; Q92905; Purified CSN, SCF-Nedd8-OG deneddylation, fluorescence polarization; inhibition, % at 12.5 µM; actives 0.38% (n = 360,000); AID 651999;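 active = pattern-corrected inhibition above about 35%, with an unprinted fluorescence ratio check between 0.5 and 1.5, limit read from the data, passing the limit was not always enough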;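 note: 0% = enzyme with substrate and 100% = substrate without enzyme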
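Material: purified human Csn5 enzyme expressed in HEK293T cells / Medium: Tris buffer pH 7.5, NaCl, DTT, Tween-20, trehalose, ovalbumin / Compound dosing: 12.5 µM single point / Schedule: 90 min incubation of compound, enzyme and substrate at room temperature / Signal: fluorescence polarization of the substrate / Control set: no-enzyme wells high, enzyme-with-substrate wells low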
XiGFP reactiv: activators of X-chromosome reactivation in mouse fibroblasts; XiGFP mouse fibroblasts, % GFP-positive cells imaging, 3 d; cells co-treated with 5-aza-dC sensitizer; scaled so ellipticine positive control = 100%; activation, % at 7.58 µM; actives 0.055% (n = 360,000); AID 743238;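 active = mean normalized replicate activation at least 10% and every replicate at or above 10%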;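 note: 0% = median of on-plate neutral control wells and 100% = ellipticine 6 µM median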
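System: 68-5-11 XiGFP fibroblast line | Buffer or medium: DMEM containing 5-aza-dC | Compound: Single point | Times: Compounds 3 days, fix/stain 15 min at room temperature | Benchmarks: Positive control ellipticine, 6 µM final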
HNF4A DNA FP: change in binding of human HNF4 alpha to DNA. AID 1224865. actives 0.3% (n = 360,000). HNF4a-FITC DNA binding, fluorescence polarization, 1 h. P41235. activity change, % at 10 µM; in the data active = activity change above about 30%, passing the limit was not always enough
aDG glyco up: increases alpha dystroglycan glycosylation; Pro5-aDG cells, alpha-DG glycosylation AlphaScreen (IIH6); 0% Pro5, 100% B10-LARGE cell signal; activation, % at 10 µM; actives 0.22% (n = 360,000); AID 624168;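 active = activation of at least 8% versus controls, or a plate z-score of at least 8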;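 note: Pro5 are CHO cells carrying HIG-tagged alpha-DG that lacks glycosylation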
TPT1 inh: C. albicans TPT1 enzyme inhibition | actives 0.81% (n = 300,000) | inhibition, % at 5 µM | recombinant caTPT1, FP RNA substrate dephosphorylation;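 active = inhibition above the mean of all tested compounds plus 3 SD, set per screening campaign, cut at about 24% in these data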;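 note: plate controls were DMSO alone for no effect and ferristatin control at 100 nM for full effect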
Rpn11 confirm: Rpn11 inhibition confirmation, single concentration; shares compounds with Rpn11 block; purified human 26S proteasome, Ub4-pepOG fluorescence polarization; proteasome pretreated with epoxomicin; inhibition, % at 20 µM; actives 29% (n = 1,900); AID 602318
MMP-2 inh: counter-screen for RPN11 inhibitors: inhibition of human MMP-2 | shares compounds with Rpn11 block | recombinant MMP-2, FRET peptide cleavage fluorescence | inhibition, % at 20 µM | actives 4% (n = 1,900);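 note: human MMP-2 activated beforehand with APMA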
Target sequence (P08253 whole entry, looked up): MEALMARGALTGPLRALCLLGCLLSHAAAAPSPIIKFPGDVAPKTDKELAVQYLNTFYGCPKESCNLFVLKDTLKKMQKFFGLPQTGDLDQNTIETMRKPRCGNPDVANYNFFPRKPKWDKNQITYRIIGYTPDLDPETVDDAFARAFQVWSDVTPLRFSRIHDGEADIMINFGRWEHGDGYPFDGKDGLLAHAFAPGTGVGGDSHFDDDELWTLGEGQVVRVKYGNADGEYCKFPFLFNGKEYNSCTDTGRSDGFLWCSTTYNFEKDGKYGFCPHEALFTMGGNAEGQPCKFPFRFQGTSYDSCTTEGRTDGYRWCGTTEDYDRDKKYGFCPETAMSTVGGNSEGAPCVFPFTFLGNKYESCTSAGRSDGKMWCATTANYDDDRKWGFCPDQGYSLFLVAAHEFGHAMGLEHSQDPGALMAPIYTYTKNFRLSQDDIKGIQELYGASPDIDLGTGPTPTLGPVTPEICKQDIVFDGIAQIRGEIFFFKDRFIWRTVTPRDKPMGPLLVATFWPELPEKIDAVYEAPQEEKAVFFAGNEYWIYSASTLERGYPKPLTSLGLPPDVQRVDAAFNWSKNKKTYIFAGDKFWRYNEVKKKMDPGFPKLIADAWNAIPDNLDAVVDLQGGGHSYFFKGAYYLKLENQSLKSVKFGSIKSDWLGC
Thrombin FP: thrombin (bovine) inhibition counter-screen. shares compounds with Rpn11 block. bovine thrombin cleavage of Ub4-pepOG, fluorescence polarization. inhibition, % at 20 µM. actives 13% (n = 1,900). AID 602333;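 active = mean inhibition at least 40% at 20 µM, or signal 3 deviations below plate average, so some actives read negative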;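 note: plate controls were thrombin with DMSO for no effect and buffer wells lacking thrombin for full effect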
Starred values were filed as active, the others as inactive; · = no result shown. Only some compounds are listed: those with a hit (about 1.3% of all), similar ones and a draw of the others. Cut-off read from the data, not from the text of the source, unless noted: active = inhibition above about 40%; inactive = the rest.

SMILES | Rpn11 block | CSN deneddyl inh | XiGFP reactiv | HNF4A DNA FP | aDG glyco up | TPT1 inh | Rpn11 confirm | MMP-2 inh | Thrombin FP
C[C@H]1CCCCO[C@H](CN(C)C(=O)Nc2cccc3ccccc23)[C@@H](C)CN([C@@H](C)CO)C(=O)c2cc(NC(=O)C3CCCCC3)ccc2O1 | · | · | 0 | · | · | · | · | · | ·
O=C(CCc1ccccc1)NC(c1cccs1)c1cc(Cl)c2cccnc2c1O (stereo unspecified) | 16 | 4 | 1 | 0 | 1 | · | · | · | ·
CS(=O)(=O)C1=NSC2=NC(=O)/C(=C\c3cccn3-c3ccccc3Cl)C(=N)N21 | 59* | 31 | 0 | 12 | 0 | 17 | 79* | 3 | 39
CCOC(=O)Cn1c(=NC(=O)c2cc(-c3cccs3)nc3ccccc23)sc2cc(S(N)(=O)=O)ccc21 | 94* | 14 | 2 | 25 | 0 | 19 | 18 | -24 | 5
O=C(C1CCC1)N1CC[C@@H]2[C@H](CO)Nc3ccc(C#Cc4cccc(F)c4)cc3[C@@H]21 | · | · | 0 | · | · | · | · | · | ·
O=C(NCCSCc1ccccc1)c1ccc(C2SCC(=O)N2Cc2ccccc2)cc1 (stereo unspecified) | 57* | 5 | · | 7 | 0 | 2 | 43* | 27 | 16
CC1=NN(c2ccccc2)C(=O)C1/C=C1\NC(=S)NC1=O (stereo unspecified) | 45* | 34 | 0 | -10 | 0 | 2 | 84* | 19 | 24
CN(C)CCCNC(=O)C[C@H]1CC[C@H]2[C@@H](COC[C@@H](O)CN2CC2CCCC2)O1 | · | · | 0 | · | · | · | · | · | ·
Cc1nnc(SCC(=O)N2N=C(c3ccc(Cl)cc3)CC2c2ccco2)[nH]c1=O (stereo unspecified) | 74* | 13 | 0 | 17 | 0 | 15 | 18 | 5 | 12
CCOc1nc(N=C(N)N)nc2c(C)cccc12 | 84* | 10 | · | 16 | 0 | -1 | 24 | -78 | -2
Oc1ccc(CN2CCCc3ccccc32)c2cccnc12 | 44* | -3 | · | -1 | 0 | -4 | -11 | -3 | -14
O=C1C(=Cc2cn(-c3ccccc3)nc2-c2ccc(OCc3ccc(Cl)cc3)cc2)SC(=S)N1CCS(=O)(=O)O | 116* | 80* | 0 | -59 | 0 | · | 104* | 65* | 183*
CCOC(=O)c1c(NC(=O)c2ccc(S(=O)(=O)N3CCOCC3)cc2)sc2c1CCN(C)C2 | 8 | 1 | · | 6 | 0 | 5 | · | · | ·
C[C@@H]1CN([C@H](C)CO)C(=O)Cc2cc(NC(=O)Nc3ccc4c(c3)OCO4)ccc2O[C@@H]1CN(C)S(=O)(=O)c1ccc(Cl)cc1 | · | · | 0 | · | · | · | · | · | ·
CC1=C(C(=O)Nc2ccccc2Cl)C(c2ccc(N(C)C)cc2)NC(=O)N1 (stereo unspecified) | 64* | 13 | · | 25 | 0 | 13 | 33 | 9 | 31
O=C(O)c1ccccc1Nc1cc(Cl)c2nonc2c1[N+](=O)[O-] | -1 | 5 | 0 | -1 | 0 | 0 | · | · | ·
COc1cccc(N2CC(C(=O)Nc3nnc(SCCN4CCOCC4)s3)CC2=O)c1 (stereo unspecified) | 52* | 6 | 0 | -1 | 0 | 0 | 7 | -19 | 13
O=C1S/C(=C/c2ccccc2)C(=O)N1CC(O)Cn1c2ccccc2c2ccccc21 (stereo unspecified) | -6 | 3 | 0 | -1 | 0 | 3 | · | · | ·
Cc1ccc2nc(SCC(=O)c3c(N)n(C)c(=O)n(C)c3=O)[nH]c2c1 | 44* | 6 | 0 | -5 | 0 | -1 | 5 | -39 | -2
COc1ccc(N2CCN(C(=O)Cc3cccs3)CC2)cc1 | -3 | -2 | · | -2 | 0 | -2 | · | · | ·
Cc1ccnc(NC(=O)Nc2ccc3c(c2)N(C)C(=O)CS3)c1 | 84* | 13 | 0 | 14 | 0 | 4 | 19 | -49 | 15
CCOC(=O)CCC(=O)N1CCOCCN(C(=O)CCC(=O)OCC)CCOCC1 | 47* | 2 | · | 5 | 0 | 3 | -3 | 11 | 30
N#CCC(=O)N/N=C/c1ccccc1Cl | 53* | -7 | 0 | 3 | 0 | -3 | -15 | 13 | -13
FC(F)(F)c1cc(CCN2C(=S)NC[C@@H]2CC2CCCCC2)cc(C(F)(F)F)c1 | 15 | 2 | 0 | 1 | 1 | 0 | · | · | ·
COc1cccc(NC(=O)N[C@H]2CC[C@H](CC(=O)Nc3ccc(-c4ccccc4)cc3)O[C@@H]2CO)c1 | · | · | 0 | · | · | · | · | · | ·
SMILES | Rpn11 block | CSN deneddyl inh | XiGFP reactiv | HNF4A DNA FP | aDG glyco up | TPT1 inh | Rpn11 confirm | MMP-2 inh | Thrombin FP
CCc1cc(CNC(=O)C2CCC(=O)N(CCc3ccc(OC)cc3)C2)on1 (stereo unspecified) | 85* | -1 | 0 | 39* | 0 | 3 | -14 | -58 | -12
C/C=C/c1cnc2c(c1)C(=O)N([C@H](C)CO)C[C@@H](C)[C@H](CN(C)C(=O)c1ccc3c(c1)OCO3)O2 | · | · | -1 | · | · | · | · | · | ·
CCC/C(C#Cc1cc(OC)cc(OC)c1)=C1/c2ccccc2C(=O)N1c1ccccc1 | 14 | -1 | 0 | 0 | 0 | · | · | · | ·
COc1ccc(S(=O)(=O)N(C)C[C@H]2OCCCC[C@H](C)Oc3ccc(NS(=O)(=O)c4c(C)noc4C)cc3C(=O)N([C@H](C)CO)C[C@H]2C)cc1 | · | · | 0 | · | · | · | · | · | ·
CC1CN(S(=O)(=O)c2cccc(C(=O)OC/C(O)=C(\C#N)c3nc4ccccc4[nH]3)c2)CC(C)O1 (stereo unspecified) | 40* | -3 | 0 | 13 | 0 | 7 | 7 | -10 | 4
CCOC(=O)c1sc(Nc2ccc(C)cc2C)nc1C | 36* | 1 | · | -1 | 0 | 2 | -8 | 17 | -22
COc1cc(-c2noc(CCC(=O)Nc3cccnc3)n2)cc(OC)c1OC | 36* | -1 | · | 7 | 0 | 3 | -7 | -6 | -8
O=C(Cc1ccc(Cl)c(Cl)c1)Nc1ccc(S(=O)(=O)Nc2ncccn2)cc1 | 9 | 0 | 0 | 3 | 0 | -1 | · | · | ·
CCCCCCc1cc2cc(C(=O)Nc3ccccc3OC)c(=O)oc2cc1O | -3 | 0 | 0 | 1 | 0 | -2 | · | · | ·
O=C1NC(=Nc2ccccc2)S/C1=C\c1cccn1-c1ccccc1 | 6 | 3 | · | 4 | 0 | 1 | · | · | ·
CCOC(=O)c1c(C)[nH]c(C(=O)OCC(=O)N(CC(C)C)c2c(N)n(Cc3ccccc3)c(=O)[nH]c2=O)c1C | 60* | 12 | 0 | 18 | 0 | 15 | 104* | -1 | 69*

High-throughput results (PubChem BioAssay)
